Source: PubChem (The Scripps Research Institute Molecular Screening Center)
M4 antag: antagonists of human muscarinic M4 receptor (CHRM4); CHO-hM4 cells, ACh EC80, Fluo-8 calcium fluorescence; inhibition, % at 3 µM; hit rate 0.73% among 360,000;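 active = inhibition above its plate's cutoff, the mean inhibition of sample wells plus 3 SD, cut at about 27% in these data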;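 note: 0% = acetylcholine EC80 with DMSO and 100% = DMSO without agonist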
Target sequence (P08173 whole entry, looked up): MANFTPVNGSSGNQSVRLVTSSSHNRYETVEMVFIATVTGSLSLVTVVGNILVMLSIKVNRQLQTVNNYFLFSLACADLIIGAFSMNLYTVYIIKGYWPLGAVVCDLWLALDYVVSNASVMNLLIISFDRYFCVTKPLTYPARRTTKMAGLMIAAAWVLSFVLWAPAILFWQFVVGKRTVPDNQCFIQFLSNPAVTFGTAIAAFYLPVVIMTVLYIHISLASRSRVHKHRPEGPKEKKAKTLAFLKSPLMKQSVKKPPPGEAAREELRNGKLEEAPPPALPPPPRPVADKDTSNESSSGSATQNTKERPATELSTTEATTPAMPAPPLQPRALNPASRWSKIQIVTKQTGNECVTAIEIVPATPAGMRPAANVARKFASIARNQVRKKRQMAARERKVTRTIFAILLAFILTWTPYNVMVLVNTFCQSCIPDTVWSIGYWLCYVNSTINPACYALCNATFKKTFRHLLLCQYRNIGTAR
M5 PAM: CHRM5 positive allosteric modulation; P08912; CHO-K1 hM5, Fluo-8 calcium, ACh EC20 PAM; 0% = ACh EC20, 100% = ACh EC100; activation, % at 3 µM; hit rate 0.3% among 360,000;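 active = activation above the run cutoff, the mean activation of all test compounds plus 3 SD, cut at about 18% in these data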
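Probe or stimulus: acetylcholine, EC20 level; Assay system: human M5 receptor in CHO-K1 cells; Schedule: compound preincubation 140 s before EC20 acetylcholine addition; Technique: intracellular calcium via Fluo-8 fluorescence; Dosing: single-point, 3 µM nominal; Read-out basis: percent activation from peak-over-basal fluorescence ratio, scaled EC20-to-EC100 acetylcholine; Repeats: one well per compound, no replicates.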
CHRM5 antagonist: CHRM5 antagonism in calcium assay | P08912 | CHO-hM5 cells, Fluo-8 calcium fluorescence, ACh EC80 | inhibition, % at 3 µM | hit rate 0.59% among 360,000 | AID 624040;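 active = inhibition above a per-plate cutoff, the mean of that plate's test compounds plus 3 SD, cut at about 27% in these data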;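 note: 0% = acetylcholine EC80 with DMSO and 100% = DMSO without agonist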
M5 ag: agonists of human muscarinic M5 receptor (CHRM5); CHO-K1 hM5 cells, Fluo-8 calcium fluorescence; 0% DMSO wells, 100% maximal acetylcholine response; activation, % at 3 µM; hit rate 0.19% among 360,000; P08912;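 active = activation above the run's mean over test compounds plus 3 SD, cut at about 23% in these data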;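 note: signal is peak over basal fluorescence ratio across the kinetic read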
CHRM4 PAM: potentiates acetylcholine response at human M4 receptor; P08173; activation, % at 3 µM; hit rate 0.4% among 360,000; AID 624126; CHO-K1 hM4/Gqi5, Fluo-8 calcium fluorescence, ACh EC20; 0% = ACh EC20, 100% = maximal ACh;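 active = activation above its plate's cutoff, the mean activation of sample wells plus 3 SD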
M4 ag: CHRM4 agonism in calcium assay. hit rate 0.14% among 360,000. AID 624127. P08173. activation, % at 3 µM. CHO-K1 hM4/Gqi5, Fluo-8 calcium fluorescence; vehicle 0%, full acetylcholine response 100%;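 active = activation above the run mean over all test wells plus 3 SD, cut at about 32% in these data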;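 note: peak over basal fluorescence ratio per well then scaled between controls; 0% = DMSO wells and 100% = acetylcholine at EC100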
Numbers without * were called inactive. Hits are enriched below; roughly 1.9% of the tested compounds scored in any of these assays.

SMILES | M4 antag | M5 PAM | CHRM5 antagonist | M5 ag | CHRM4 PAM | M4 ag
CC1=C(C)C(O)N(Cc2ccccc2)C1=O (stereo unspecified) | -2.9 | -4.0 | 3.1 | -0.4 | -0.3 | 1.1
CC(=O)N1CCN(c2ccc(NC(=O)c3ccc(C)c([N+](=O)[O-])c3)cc2)CC1 | 0.2 | 18.3* | -14.6 | 8.0 | -10.0 | 6.2
COc1ccc(C(=O)c2ccc([N+](=O)[O-])cc2)cc1S(=O)(=O)N1CCC(C(=O)O)CC1 | 7.1 | -4.9 | 13.0 | -0.6 | -12.3 | -0.5
COCCN(C(=O)CCl)C(C(=O)NC1CCCCC1)c1ccccc1C (stereo unspecified) | 14.2 | 0.9 | -1.1 | -2.8 | -11.8 | -0.7
COc1ccc(CCn2c(NN=C3CCCCC3)nc3c2c(=O)[nH]c(=O)n3C)cc1 | 2.4 | 5.4 | 6.0 | 1.5 | 13.8* | -0.1
CCOC(=O)C(C(=O)OCC)c1cc(Br)c2noc3c2c1C(=O)c1ccccc1-3 | 54.4* | 2.9 | 33.5* | 6.2 | -5.8 | 8.1
COc1ccc(NC(=O)c2ccccc2OCc2ccc(F)cc2)c(OC)c1 | 5.1 | -6.5 | 16.1 | -5.4 | -22.7 | 1.5
CC(C)COC(=O)N(C)C[C@H]1OCc2cnnn2CCCC(=O)N([C@@H](C)CO)C[C@H]1C | -13.9 | -3.0 | 1.5 | -0.8 | 4.4 | 0.3
Cc1c(S(=O)(=O)N2CCCCC2)c(=O)n(C)c(=O)n1C | 10.4 | 5.0 | 2.0 | -4.1 | -1.8 | 0.4
N#C/C(=C/c1ccc(N2CCCCC2)o1)C(=O)Nc1ccc2ccccc2c1 | 84.4* | -20.9 | 90.9* | 456.6* | -22.6 | 181.3*
O=C(O)c1cc([N+](=O)[O-])ccc1NCCCc1ccccc1 | -1.4 | -14.9 | 5.7 | 34.6* | 1.6 | 3.6
O=C(COC(=O)CCS(=O)(=O)c1ccccc1)Nc1ccc(N2CCCCC2)cc1 | -10.4 | 4.9 | -10.4 | 1.2 | 23.1* | 4.2
O=C(c1ccc(OC2CCN(Cc3ccccn3)CC2)cc1)N1CCCC(O)C1 (stereo unspecified) | -18.1 | 23.7* | -10.8 | -10.5 | 19.1 | 1.8
CN(C)CC/C=C1/c2cc(F)ccc2Sc2ccc(Cl)cc21 | 96.5* | -29.4 | 99.4* | -18.9 | -16.0 | 4.5
Cc1ccc(S(=O)(=O)N2CCCCC2C(=O)Nc2ccc(N(C)C)cc2)cc1 (stereo unspecified) | 8.3 | -4.6 | 15.8 | -2.3 | -7.0 | 5.6
CCCOC1CCCN(C(=O)c2ccc(OC3CCN(Cc4ccccn4)CC3)cc2)C1 (stereo unspecified) | 11.6 | -6.9 | 1.1 | -5.3 | -4.5 | 0.4
Cc1ccccc1S(=O)(=O)Cc1ccc(C(=O)NC2CCCCCC2)o1 | 8.5 | 9.5 | -3.3 | 3.1 | 15.3* | 4.5
Nc1[nH]nc2nc(N3CCCC3)nc(-c3ccccc3)c12 | 1.7 | 25.2* | -6.8 | -3.0 | -6.1 | -0.1
CNS(=O)(=O)c1ccc(NC(=O)C2c3ccccc3Oc3ccccc32)cc1 | 2.6 | -1.4 | 7.4 | 10.8 | -6.1 | 5.2
CN(C)c1ccc(/C=C(/C#N)C(=O)Nc2nc3c(s2)CCN(Cc2ccccc2)C3)cc1 | 8.8 | -27.6 | 24.3 | 48.8* | -4.7 | 13.7
O=C(CCN=C1NS(=O)(=O)c2ccccc21)OCc1nnc(-c2ccc([N+](=O)[O-])cc2)o1 | 5.4 | 5.7 | 2.3 | -0.8 | 5.4 | 1.8
CCC1CCCCN1C/C=C/c1ccccc1[N+](=O)[O-] (stereo unspecified) | 54.5* | -21.1 | 55.3* | -10.7 | -31.8 | 1.0
COc1ccc(C(=O)NNC(=O)CSc2nnnn2C)cc1 | 1.4 | 19.3* | -4.3 | 2.0 | 12.6 | 0.1
Cc1nn(-c2ccccc2)c(C)c1NC(=O)COC(=O)c1cc(Br)ccc1O | 30.7* | -23.7 | 21.6 | 4.5 | -3.0 | 20.3
CC(=O)Nc1cccc(C(=O)N2CCN(Cc3ccccc3)CC2)c1 | -0.5 | 6.1 | 0.5 | 2.8 | 20.1* | 2.6
SMILES | M4 antag | M5 PAM | CHRM5 antagonist | M5 ag | CHRM4 PAM | M4 ag
Cn1c(=S)[nH]c(=O)c2ncc(=O)[nH]c21 | 2.6 | -3.1 | 13.1 | -1.3 | -4.3 | -0.5
O=C1CSc2ccc(C(=O)NCCc3ccc(Cl)cc3Cl)cc2N1 | -5.1 | -14.2 | 9.3 | 1.8 | 0.9 | 15.8
CSc1ccc(C2=C/C(=C3/SC(=S)NC3=O)c3ccccc3O2)cc1 | -6.9 | -0.4 | 7.8 | -3.2 | 14.7 | 0.5
CCN(CC)c1ccc2cc(C(C)=O)c(=O)oc2c1 | 4.7 | -1.3 | 4.5 | 0.3 | -4.2 | 4.3
Cc1cc(C)[n+]2[nH]c(N)c(N=Nc3ccccc3)c2n1 | 0.8 | 21.8* | -16.8 | 3.5 | 9.9 | 2.3
O=C(NNC(=S)NC(=O)C12CC3CC(CC(C3)C1)C2)c1ccncc1 | 11.6 | -15.5 | 11.7 | 28.1* | -28.8 | 75.7*
CCN(CC)CCNC(=O)c1ccc(NC(=O)Cc2ccccc2F)cc1 | -6.5 | 6.7 | -4.8 | -10.6 | 8.3 | 0.2
c1ccc(CNc2nc(NCc3ccccc3)c3ccccc3n2)cc1 | 48.8* | -21.3 | 39.4* | 9.8 | -17.4 | 44.9*
O=C(CC[C@H]1O[C@@H](n2cnc3c(NC(=O)c4ccccc4)ncnc32)[C@H](O)[C@@H]1O)NCc1cccc2ccccc12 | 1.6 | 2.2 | 4.2 | -1.1 | -0.2 | 0.7
O=C(O)CCCn1ccc2cc(S(=O)(=O)N3CCCC3)ccc21 | -1.0 | -3.8 | 11.2 | -6.0 | 6.6 | 3.8
CCCN1CCN(C(=O)c2cc3c(s2)-c2ccccc2OC3)CC1 | -1.7 | 0.3 | -0.6 | -1.3 | 2.3 | 2.7
CCOC(=O)N1CCN(c2ncnc3c2[nH]c2ccc(F)cc23)CC1 | 9.2 | -36.9 | 1.3 | -1.1 | -10.4 | 11.9
O=c1[nH]cnc2c1ccn2C1OC(CO)C(O)C1O (stereo unspecified) | 0.5 | -0.9 | 4.6 | 1.1 | 1.0 | 0.5
CCOC(=O)c1sc2nc(C)nc(NCc3cccnc3)c2c1C | 7.1 | -2.5 | 8.1 | 3.9 | -2.6 | 0.8
Cn1c(=O)c2c(nc(N/N=C/c3ccncc3)n2Cc2ccccc2)n(C)c1=O | 2.2 | 21.0* | -10.3 | 5.5 | -2.3 | 0.6
Cc1cc(C)c(OCCOCCN2CCNCC2)c(C)c1 | -21.9 | 45.0* | -2.9 | -7.9 | 2.1 | 1.6
CN(CC(=O)Nc1ccc(F)c(F)c1F)C(=O)c1ccc(-n2cncn2)c([N+](=O)[O-])c1 | 6.8 | 2.0 | -5.7 | -5.1 | -6.2 | 0.3
Cc1nnc(N2CCOCC2)c2ccccc12 | -9.1 | 17.1 | -8.2 | -2.8 | 24.6* | 0.5
C=CCN(c1ccc(C(=O)N2CCN(c3ccc(F)cc3)CC2)cc1)S(C)(=O)=O | -2.5 | -1.9 | 42.4* | 3.0 | 4.1 | 1.0
CCNC(=S)Nc1cccc(S(=O)(=O)Nc2ccccc2OC)c1 | -10.7 | 7.0 | -4.7 | 4.9 | 0.1 | 4.6
COc1ccc(C(=O)c2ccccc2)c(OCC(=O)N(C)C)c1 | -13.7 | -2.7 | -1.6 | -5.0 | 22.9* | 1.8
